Source: ChEMBL document CHEMBL4689842, “EUbOPEN Chemogenomics Library wave 1” (2021)

Test system: Fibroblast
Assay: Multiplex assay against human fibroblast
Type: toxicity, cell-based
Outline: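 Compound was added to live cells that had been stained at seeding with Hoechst33342, BioTracker Green Microtubule Cytoskeleton Dye, MitoTracker Red and Annexin V Alexa Fluor 680, and imaging followed on a CQ1 microscope at 37°C and 5% CO2. CellPathfinder machine-learning gating divided cells into Hoechst high-intensity objects or normal cells, normal cells into healthy, pyknosed or fragmented nuclei, and pyknosed cells into mitotic or apoptotic. Tubulin, mitochondrial-mass and membrane-permeability phenotypes are per cents of healthy-nucleus cells.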

[1] = 12 h, 1 µM, compound concentration 1 uM, replicate 1
[2] = 12 h, 1 µM, compound concentration 1 uM, replicate 2
[3] = 12 h, 10 µM, compound concentration 10 uM, replicate 1
[4] = 12 h, 10 µM, compound concentration 10 uM, replicate 2
[5] = 24 h, 1 µM, compound concentration 1 uM, replicate 1
[6] = 24 h, 1 µM, compound concentration 1 uM, replicate 2
[7] = 24 h, 10 µM, compound concentration 10 uM, replicate 1
[8] = 24 h, 10 µM, compound concentration 10 uM, replicate 2

Cc1c(Nc2ccc(S(=O)(=O)N3CCN(C)CC3)cc2F)nc2ccc(Nc3cnn(C4CC4)c3)cn2c1=O
Population Apoptotic (%) [1]: 64%
Population Fragmented Nuclei (%) [1]: 30%
Population Healthy Nuclei (%) [1]: 50%
Population Hoechst High Intensity Objects (%) [1]: 12%
Population Membrane Permeable-Phenotype (%) [1]: 31%
Population Mitochondria Different-Phenotype (%) [1]: 6%
Population Mitotic Cells (%) [1]: 35%
Population Normal (%) [1]: 87%
Population Pyknosed Nuclei (%) [1]: 19%
Population Tubulin-Different-Phenotype (%) [1]: 43%
Total Cell Count [1]: 263
Population Apoptotic (%) [2]: 80%
Population Fragmented Nuclei (%) [2]: 62%
Population Healthy Nuclei (%) [2]: 24%
Population Hoechst High Intensity Objects (%) [2]: 40%
Population Membrane Permeable-Phenotype (%) [2]: 55%
Population Mitochondria Different-Phenotype (%) [2]: 11%
Population Mitotic Cells (%) [2]: 20%
Population Normal (%) [2]: 59%
Population Pyknosed Nuclei (%) [2]: 13%
Population Tubulin-Different-Phenotype (%) [2]: 66%
Total Cell Count [2]: 62
Population Apoptotic (%) [3]: 79%
Population Fragmented Nuclei (%) [3]: 27%
Population Healthy Nuclei (%) [3]: 58%
Population Hoechst High Intensity Objects (%) [3]: 12%
Population Membrane Permeable-Phenotype (%) [3]: 7%
Population Mitochondria Different-Phenotype (%) [3]: 1%
Population Mitotic Cells (%) [3]: 20%
Population Normal (%) [3]: 87%
Population Pyknosed Nuclei (%) [3]: 13%
Population Tubulin-Different-Phenotype (%) [3]: 2%
Total Cell Count [3]: 288
Population Apoptotic (%) [4]: 50%
Population Fragmented Nuclei (%) [4]: 55%
Population Healthy Nuclei (%) [4]: 40%
Population Hoechst High Intensity Objects (%) [4]: 27%
Population Membrane Permeable-Phenotype (%) [4]: 9%
Population Mitochondria Different-Phenotype (%) [4]: 0%
Population Mitotic Cells (%) [4]: 50%
Population Normal (%) [4]: 72%
Population Pyknosed Nuclei (%) [4]: 3%
Population Tubulin-Different-Phenotype (%) [4]: 19%
Total Cell Count [4]: 72
Population Apoptotic (%) [5]: 72%
Population Fragmented Nuclei (%) [5]: 30%
Population Healthy Nuclei (%) [5]: 53%
Population Hoechst High Intensity Objects (%) [5]: 12%
Population Membrane Permeable-Phenotype (%) [5]: 14%
Population Mitochondria Different-Phenotype (%) [5]: 1%
Population Mitotic Cells (%) [5]: 27%
Population Normal (%) [5]: 87%
Population Pyknosed Nuclei (%) [5]: 16%
Population Tubulin-Different-Phenotype (%) [5]: 38%
Total Cell Count [5]: 257
Population Apoptotic (%) [6]: 100%
Population Fragmented Nuclei (%) [6]: 57%
Population Healthy Nuclei (%) [6]: 31%
Population Hoechst High Intensity Objects (%) [6]: 30%
Population Membrane Permeable-Phenotype (%) [6]: 40%
Population Mitochondria Different-Phenotype (%) [6]: 0%
Population Mitotic Cells (%) [6]: 0%
Population Normal (%) [6]: 69%
Population Pyknosed Nuclei (%) [6]: 10%
Population Tubulin-Different-Phenotype (%) [6]: 40%
Total Cell Count [6]: 68
Population Apoptotic (%) [7]: 65%
Population Fragmented Nuclei (%) [7]: 22%
Population Healthy Nuclei (%) [7]: 63%
Population Hoechst High Intensity Objects (%) [7]: 13%
Population Membrane Permeable-Phenotype (%) [7]: 7%
Population Mitochondria Different-Phenotype (%) [7]: 1%
Population Mitotic Cells (%) [7]: 34%
Population Normal (%) [7]: 86%
Population Pyknosed Nuclei (%) [7]: 13%
Population Tubulin-Different-Phenotype (%) [7]: 3%
Total Cell Count [7]: 293
Population Apoptotic (%) [8]: 0%
Population Fragmented Nuclei (%) [8]: 57%
Population Healthy Nuclei (%) [8]: 38%
Population Hoechst High Intensity Objects (%) [8]: 21%
Population Membrane Permeable-Phenotype (%) [8]: 9%
Population Mitochondria Different-Phenotype (%) [8]: 4%
Population Mitotic Cells (%) [8]: 100%
Population Normal (%) [8]: 78%
Population Pyknosed Nuclei (%) [8]: 3%
Population Tubulin-Different-Phenotype (%) [8]: 0%
Total Cell Count [8]: 73
